Only a selection was taken, and hits are over-represented in it overall.
BB579 growth dn = reduces growth of yeast BB579 in restrictive medium. inhibition, % at 10 µM. S. cerevisiae BB579 growth, OD615, 48 h. hit rate 0.51% among 140,000;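 active = inhibition above a set limit, 3 SD over the mean compound inhibition, cut at about 44% in these data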
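Material: Saccharomyces cerevisiae DeaD strain BB579, replicative lifespan model yeast; buffer or medium: CSMM-D restrictive synthetic medium containing dextrose (glucose); compound: 10 µM single dose, DMSO 0.25%; timing: 48 h compound exposure at 30 °C after 4 h preincubation; signal: turbidity as optical density at 615 nm; benchmarks: positive control amphotericin B 10 µg/mL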
PostGolgi ctrl = growth of the yeast control strain, post-Golgi counter-screen; efflux-deficient yeast background strain, growth absorbance A615, 16 h; inhibition, % at 10 µM; hit rate 5% among 98,000; AID 738
PostGolgi yeast = growth inhibition of a yeast mutant, post-Golgi transport screen. hit rate 0.9% among 98,000. AID 739. post-Golgi transport phenotypic cell assay. inhibition, % at 10 µM;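 note: yeast cells grown in 1536-well plates; yeast grown about 18 h at 30C before absorbance read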
Yeast life ext = yeast lifespan extension | S. cerevisiae growth with nicotinamide, OD615; deaD strain in restrictive glucose medium | hit rate 0.68% among 130,000 | AID 775 | inhibition of the nicotinamide effect, % at 10 µM;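 active = inhibition above a set limit, placed 3 SD over the median of all compounds, cut at about 26% in these data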;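 note: 0% = nicotinamide-treated wells and 100% = cells grown without nicotinamide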
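System: DeaD-strain S. cerevisiae / Buffer or medium: CSMM-D, restrictive glucose (dextrose) synthetic minimal medium / Probe or stimulus: nicotinamide, 1.5 mM, co-present with compound / Compound: one concentration, 10 µM, DMSO 0.25% / Incubation: 48 h compound exposure at 30 °C, humidified / Technique: optical density (absorbance) at 615 nm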
The depositor's hits bear a star. Cut-off read from the data, not from the text of the source, unless noted: active = inhibition above about 30%; inactive = the rest.

CC12CN3CCN(CC(C3)/C1=N\N=C1/C3CN4CCN(C3)CC1(C)C4)C2 was read as BB579 growth dn -20 and Yeast life ext 1.
Screening CC(C)c1nnc(NC(=O)C2CCN(c3cnccn3)CC2)s1 returned BB579 growth dn -17.
`COc1ccc(N(CC(=O)Nc2nc3ccc(C)cc3s2)S(=O)(=O)c2c(C)nn(C)c2C)cc1` gave BB579 growth dn -25, PostGolgi ctrl 32*, PostGolgi yeast -1 and Yeast life ext -3.
Screening CC(=O)C1=C(C)Nc2ncnn2C1c1ccc(Cl)cc1Cl (configuration not stated) returned BB579 growth dn -7, PostGolgi ctrl 3, PostGolgi yeast -5 and Yeast life ext -4.
Screening OC(COc1ccc(Cl)c2ccccc12)CN1CCN(c2ccccn2)CC1 (configuration not stated) returned BB579 growth dn -32, PostGolgi ctrl 34*, PostGolgi yeast -2 and Yeast life ext -28.
For COC(=O)Nc1ccc(C)c2nsnc12 the results were BB579 growth dn -30, PostGolgi ctrl -6, PostGolgi yeast -1 and Yeast life ext -9.
For CCOc1cc(S(=O)(=O)Nc2ccccc2CC)ccc1Cl the results were BB579 growth dn -52, PostGolgi ctrl 59*, PostGolgi yeast 11 and Yeast life ext 13.
Screening CCc1n[nH]c2c1/C(=N\O)CC(C)(C)C2 returned BB579 growth dn -20, PostGolgi ctrl 2, PostGolgi yeast 98* and Yeast life ext -13.
`O=C(CCc1nc(-c2ccccc2F)no1)NC1CCN(Cc2ccccc2)CC1` gave BB579 growth dn -6, PostGolgi ctrl -4, PostGolgi yeast 2 and Yeast life ext -4.
Screening COc1ccc(C)cc1Nc1cc(C)nc2ncnn12 returned BB579 growth dn -17 and Yeast life ext 10.
COC(=O)Nc1ccc(=O)n(Cc2c(Cl)cccc2Cl)c1 was read as BB579 growth dn -18, PostGolgi ctrl 6, PostGolgi yeast 8 and Yeast life ext -2.
For CC(C)(C)NS(=O)(=O)c1ccc(NC(=O)C(Sc2ccccc2)c2ccccc2)cc1 (configuration not stated) the results were BB579 growth dn -51, PostGolgi ctrl 17, PostGolgi yeast -11 and Yeast life ext -1.
For O=C(COC(=O)Cc1ccsc1)NCC1CCCCC1 the results were BB579 growth dn -42, PostGolgi ctrl 14, PostGolgi yeast -8 and Yeast life ext -9.
For O=C(Nc1ccccc1)c1nnn(Cc2ccccc2)c1NC(=O)C(F)(F)F the results were BB579 growth dn -16, PostGolgi ctrl 7, PostGolgi yeast 3 and Yeast life ext -7.
Screening CCOC(=O)c1[nH]c(C)c(C(=O)N2CCN(c3cccc(Cl)c3)CC2)c1C returned BB579 growth dn -38, PostGolgi ctrl 23, PostGolgi yeast -4 and Yeast life ext -3.
`C=C(C)c1cccc(C(C)(C)NC(=O)Nc2ncccn2)c1` gave BB579 growth dn -30, PostGolgi ctrl 57*, PostGolgi yeast 3 and Yeast life ext -3.
CCOC(=O)c1cnn(-c2ccccc2)c1-n1cccc1C(=O)C(=O)Nc1ccccc1 was read as BB579 growth dn -28, PostGolgi ctrl 31*, PostGolgi yeast 2 and Yeast life ext -2.
For COc1ccc(C2C(C(=O)Nc3ccc4c(c3)OCCO4)c3ccccc3C(=O)N2C)cc1 (configuration not stated) the results were BB579 growth dn -11, PostGolgi ctrl 31*, PostGolgi yeast 3 and Yeast life ext -7.
Screening O=C(c1ccc(Cl)cc1)c1oc2ccccc2c1CS(=O)(=O)c1ccccc1 returned BB579 growth dn -15, PostGolgi ctrl 31*, PostGolgi yeast 2 and Yeast life ext -3.
For c1cncc(-c2nc(NCC3COc4ccccc4O3)c3ccccc3n2)c1 (configuration not stated) the results were BB579 growth dn -49, PostGolgi ctrl 47*, PostGolgi yeast 1 and Yeast life ext -16.
Cc1ccc(CN(c2ccc(C(=O)NCc3ccccn3)cc2)S(C)(=O)=O)cc1 was read as BB579 growth dn -21, PostGolgi ctrl 8, PostGolgi yeast -8 and Yeast life ext -6.
COc1ccc(CCCc2nnc(SCC(=O)Nc3ncc(C)s3)o2)cc1 was read as BB579 growth dn -32, PostGolgi ctrl 43*, PostGolgi yeast 0 and Yeast life ext -26.
Screening CN(CC(=O)NCc1ccncc1)S(=O)(=O)c1ccc(F)cc1 returned BB579 growth dn -16, PostGolgi ctrl 0, PostGolgi yeast 23 and Yeast life ext -4.
Screening CCOc1ccc(C(=O)/C=C/c2cn(CN3CCN(C)CC3)c3ccccc23)cc1 returned BB579 growth dn -49, PostGolgi ctrl 32*, PostGolgi yeast -2 and Yeast life ext -25.
Cc1cc(NC(c2cccnc2)c2ccc3cccnc3c2O)no1 (configuration not stated) was read as BB579 growth dn -24, PostGolgi ctrl -5, PostGolgi yeast -3 and Yeast life ext 1.
For Cc1nc2sc(C(c3cccc(F)c3)N3CCC(O)CC3)c(O)n2n1 (configuration not stated) the results were BB579 growth dn -32, PostGolgi ctrl 17, PostGolgi yeast 7 and Yeast life ext -1.
CCC1(C)Cc2c(c(=O)n(-c3ccccc3)c3ncnc(N)c23)CO1 (configuration not stated) was read as BB579 growth dn -28, PostGolgi ctrl 2, PostGolgi yeast 10 and Yeast life ext -6.
N#CC1=C(N)NC(SCc2ccc(F)cc2)=C(C#N)C12CCCCC2 was read as BB579 growth dn -14, PostGolgi ctrl 68*, PostGolgi yeast 99* and Yeast life ext -10.
Screening COc1cccc(N2CCN(C(c3ccccn3)c3nnnn3C(C)(C)C)CC2)c1 (configuration not stated) returned BB579 growth dn -8.
Cc1ccccc1NC(=O)c1ccc(NC(=O)c2ccco2)cc1 was read as BB579 growth dn -11, PostGolgi ctrl 10, PostGolgi yeast 0 and Yeast life ext -8.
For CCn1c(=O)cc(SCC(=O)NCCN2CCN(Cc3ccccc3)CC2)c2ccccc21 the results were BB579 growth dn -14, PostGolgi ctrl 34*, PostGolgi yeast 1 and Yeast life ext -18.
Screening CCc1cc2c3c(c(=O)oc2cc1OC)CCCC3 returned BB579 growth dn -18, PostGolgi ctrl 49*, PostGolgi yeast -2 and Yeast life ext -2.
For N#CC(C(=O)C12CC3CC(CC(C3)C1)C2)c1nc2ccccc2[nH]1 (configuration not stated) the results were BB579 growth dn -56, PostGolgi ctrl 74*, PostGolgi yeast -6 and Yeast life ext 0.
Screening NC(=O)c1ccc(N=Cc2ccc([N+](=O)[O-])s2)cc1 returned BB579 growth dn 100* and Yeast life ext -11.
COc1ccc(/C=C(\C#N)C(=O)N2CCOCC2)cc1Br was read as BB579 growth dn -14, PostGolgi ctrl 15, PostGolgi yeast 3 and Yeast life ext 48*.
Cc1cc(C)nc(SCCn2c(N(C)Cc3ccccc3)nc3c2c(=O)n(C)c(=O)n3C)n1 was read as BB579 growth dn -46, PostGolgi ctrl 34*, PostGolgi yeast 13 and Yeast life ext 3.
